Reference: ChEMBL document CHEMBL4118097, “Selective Inhibitors of Dual Leucine Zipper Kinase (DLK, MAP3K12) with Activity in a Model of Alzheimer's Disease” (J Med Chem, 2017)

What was measured:
[1] = target: Epithelial discoidin domain-containing receptor 1 (Homo sapiens) (UniProt Q08345); experiment: Inhibition of recombinant GST-tagged human DDR1 (440 to 876 residues) expressed in baculovirus expression system at 1 uM by FRET assay relative to control
Summary of the method: (§1)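 Single-point screen at 1 μM compound in a 220-kinase panel run by Life Technologies (SelectScreen). Z′-LYTE format: phosphorylation of a labeled peptide substrate read by FRET. Values are reported as percent inhibition.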

[2] = target: Death-associated protein kinase 1 (Homo sapiens) (UniProt P53355); experiment: Inhibition of recombinant N-terminal GST-tagged human DAPK1 (1 to 363 residues) expressed in baculovirus expression system at 1 uM by FRET assay relative to control
Summary of the method: (§2)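 Single-concentration screen at 1 μM in Life Technologies SelectScreen, across a 220-kinase panel. Z′-LYTE format measures phosphorylation of a labeled peptide by FRET. Results are reported as percent inhibition.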

[3] = target: Dual specificity protein kinase CLK1 (Homo sapiens) (UniProt P49759); experiment: Inhibition of recombinant human GST-tagged CLK1 catalytic domain(129 to 484 residues)expressed in Escherichia coli at 1 uM by FRET assay relative to control
[4] = target: Casein kinase I isoform delta (Homo sapiens) (UniProt P48730); experiment: Inhibition of CK1delta (unknown origin) at 1 uM by FRET assay relative to control
[5] = target: Serine/threonine-protein kinase Chk1 (Homo sapiens) (UniProt O14757); experiment: Inhibition of recombinant full length His-tagged human CHK1 expressed in baculovirus expression system at 1 uM by FRET assay relative to control
Sequence of Serine/threonine-protein kinase Chk1 (Homo sapiens) (O14757 whole entry): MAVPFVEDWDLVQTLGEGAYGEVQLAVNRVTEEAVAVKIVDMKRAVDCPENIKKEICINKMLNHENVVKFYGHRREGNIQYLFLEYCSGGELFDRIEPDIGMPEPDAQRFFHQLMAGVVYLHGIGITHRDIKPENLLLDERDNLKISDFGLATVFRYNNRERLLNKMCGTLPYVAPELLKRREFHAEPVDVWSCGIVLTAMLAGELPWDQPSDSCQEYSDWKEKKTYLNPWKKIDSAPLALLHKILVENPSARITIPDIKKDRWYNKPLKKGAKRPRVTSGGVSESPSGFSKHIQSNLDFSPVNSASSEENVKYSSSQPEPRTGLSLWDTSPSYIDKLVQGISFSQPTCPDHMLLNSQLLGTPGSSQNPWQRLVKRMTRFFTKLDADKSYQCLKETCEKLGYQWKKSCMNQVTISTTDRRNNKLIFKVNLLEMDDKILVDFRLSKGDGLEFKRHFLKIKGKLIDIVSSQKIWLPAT

[6] = target: Serine/threonine-protein kinase BRSK1 (Homo sapiens) (UniProt Q8TDC3); experiment: Inhibition of recombinant full length GST-tagged human BrSK1 expressed in baculovirus expression system at 1 uM by FRET assay relative to control; summary of the method: as §2
[7] = target: Activin receptor type-1 (Homo sapiens) (UniProt Q04771); experiment: Inhibition of recombinant GST-tagged human ALK2 catalytic domain (147 to end residues) at 1 uM by FRET assay relative to control
Sequence of Activin receptor type-1 (Homo sapiens) (Q04771 whole entry, the tested form may be a part): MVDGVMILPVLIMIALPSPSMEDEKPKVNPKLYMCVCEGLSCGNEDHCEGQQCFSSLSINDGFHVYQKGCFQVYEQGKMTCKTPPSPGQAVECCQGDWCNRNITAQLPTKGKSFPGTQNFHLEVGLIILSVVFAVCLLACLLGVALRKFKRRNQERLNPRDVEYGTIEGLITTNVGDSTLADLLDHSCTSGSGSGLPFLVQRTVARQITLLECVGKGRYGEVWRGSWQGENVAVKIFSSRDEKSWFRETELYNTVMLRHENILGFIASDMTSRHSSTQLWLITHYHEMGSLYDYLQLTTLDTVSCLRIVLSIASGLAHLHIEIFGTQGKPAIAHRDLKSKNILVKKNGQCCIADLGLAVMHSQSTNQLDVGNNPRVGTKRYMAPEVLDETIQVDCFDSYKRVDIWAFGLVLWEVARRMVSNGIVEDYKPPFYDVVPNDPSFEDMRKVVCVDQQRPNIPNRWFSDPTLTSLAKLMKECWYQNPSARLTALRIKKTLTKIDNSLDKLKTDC

[8] = target: Tyrosine-protein kinase JAK3 (Homo sapiens) (UniProt P52333); experiment: Inhibition of recombinant GST-tagged human JAK3 catalytic domain (781 to 1124 residues) expressed in baculovirus expression system at 1 uM by FRET relative to control; summary of the method: as §1
[9] = target: Vascular endothelial growth factor receptor 1 (Homo sapiens) (UniProt P17948); experiment: Inhibition of recombinant GST-tagged human FLT1 cytoplasmic domain expressed in baculovirus expression system at 1 uM by FRET assay relative to control; summary of the method: as §1
[10] = target: Ephrin type-B receptor 1 (Homo sapiens) (UniProt P54762); experiment: Inhibition of recombinant GST-tagged human EphB1 cytoplasmic domain expressed in baculovirus expression system at 1 uM by FRET assay relative to control; summary of the method: as §1
[11] = target: Ephrin type-A receptor 1 (Homo sapiens) (UniProt P21709); experiment: Inhibition of recombinant GST-tagged human EphA1 cytoplasmic domain expressed in baculovirus expression system at 1 uM by FRET assay relative to control; summary of the method: as §1
[12] = target: Protein kinase C epsilon type (Homo sapiens) (UniProt Q02156); experiment: Inhibition of recombinant full length human PKCepsilon expressed in baculovirus expression system at 1 uM by FRET assay relative to control
Sequence of Protein kinase C epsilon type (Homo sapiens) (Q02156 whole entry): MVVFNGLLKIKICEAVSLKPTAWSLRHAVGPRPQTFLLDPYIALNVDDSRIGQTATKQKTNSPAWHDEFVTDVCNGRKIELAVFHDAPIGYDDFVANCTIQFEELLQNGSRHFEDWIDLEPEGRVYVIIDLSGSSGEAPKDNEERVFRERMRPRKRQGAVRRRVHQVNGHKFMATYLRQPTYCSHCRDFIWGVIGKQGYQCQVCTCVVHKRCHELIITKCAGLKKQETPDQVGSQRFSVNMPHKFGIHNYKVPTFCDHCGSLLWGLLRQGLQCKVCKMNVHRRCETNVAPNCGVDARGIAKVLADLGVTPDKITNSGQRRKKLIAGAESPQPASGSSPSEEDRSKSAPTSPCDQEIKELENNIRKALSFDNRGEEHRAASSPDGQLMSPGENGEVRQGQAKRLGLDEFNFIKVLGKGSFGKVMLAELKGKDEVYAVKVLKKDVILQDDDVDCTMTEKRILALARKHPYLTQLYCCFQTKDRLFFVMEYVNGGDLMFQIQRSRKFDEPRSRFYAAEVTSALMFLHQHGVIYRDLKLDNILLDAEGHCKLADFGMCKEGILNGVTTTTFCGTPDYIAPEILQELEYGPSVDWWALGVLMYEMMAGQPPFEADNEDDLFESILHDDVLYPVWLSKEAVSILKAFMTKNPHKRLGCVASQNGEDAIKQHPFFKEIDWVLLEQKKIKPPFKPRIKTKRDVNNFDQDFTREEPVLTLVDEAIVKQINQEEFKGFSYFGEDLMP

[13] = target: Protein kinase C delta type (Homo sapiens) (UniProt Q05655); experiment: Inhibition of recombinant full length human PKCdelta expressed in baculovirus expression system at 1 uM by FRET assay relative to control
[14] = target: Phosphorylase b kinase gamma catalytic chain, liver/testis isoform (Homo sapiens) (UniProt P15735); experiment: Inhibition of recombinant full length GST-tagged human PHKgamma2 expressed in baculovirus expression system at 1 uM by FRET assay relative to control; summary of the method: as §2
[15] = target: Platelet-derived growth factor receptor alpha (Homo sapiens) (UniProt P16234); experiment: Inhibition of recombinant GST-tagged human PDGFRalpha cytoplasmic domain expressed in baculovirus expression system at 1 uM by FRET assay relative to control; summary of the method: as §1
[16] = target: T1, Serine/threonine-protein kinase PAK 4 (Homo sapiens, UniProt O96013); experiment: Inhibition of recombinant GST-tagged human PAK4 catalytic domain expressed in baculovirus expression system at 1 uM by FRET assay relative to control; summary of the method: as §1
[17] = target: SRSF protein kinase 3 (Homo sapiens) (UniProt Q9UPE1); experiment: Inhibition of recombinant full length N-terminal GST-tagged human MSSK1 expressed in baculovirus at 1 uM by FRET assay relative to control
[18] = target: Dual specificity mitogen-activated protein kinase kinase 1 (Homo sapiens) (UniProt Q02750); experiment: Inhibition of recombinant full length His-tagged human MEK1 expressed in baculovirus expression system at 1 uM by FRET assay relative to control
[19] = target: MAP/microtubule affinity-regulating kinase 3 (Homo sapiens) (UniProt P27448); experiment: Inhibition of recombinant full length GST-tagged human MARK3 expressed in baculovirus expression system at 1 uM by FRET assay relative to control; summary of the method: as §2
[20] = target: Serine/threonine-protein kinase 16 (Homo sapiens, UniProt O75716); experiment: Inhibition of recombinant full length His-tagged human STK16 expressed in baculovirus expression system at 1 uM by FRET assay relative to control
[21] = target: Ribosomal protein S6 kinase alpha-2 (Homo sapiens) (UniProt Q15349); experiment: Inhibition of recombinant full length GST-tagged human RSK3 expressed in insect cells at 1 uM by FRET assay relative to control; summary of the method: as §2
[22] = target: Ribosomal protein S6 kinase alpha-1 (Homo sapiens) (UniProt Q15418); experiment: Inhibition of recombinant full length His-tagged human RSK1 expressed in baculovirus expression system at 1 uM by FRET assay relative to control
[23] = target: Proto-oncogene tyrosine-protein kinase ROS (Homo sapiens) (UniProt P08922); experiment: Inhibition of recombinant GST-tagged human Ros cytoplasmic domain expressed in baculovirus expression system at 1 uM by FRET assay relative to control; summary of the method: as §1
Sequence of Proto-oncogene tyrosine-protein kinase ROS (Homo sapiens) (P08922 whole entry, the tested form may be a part): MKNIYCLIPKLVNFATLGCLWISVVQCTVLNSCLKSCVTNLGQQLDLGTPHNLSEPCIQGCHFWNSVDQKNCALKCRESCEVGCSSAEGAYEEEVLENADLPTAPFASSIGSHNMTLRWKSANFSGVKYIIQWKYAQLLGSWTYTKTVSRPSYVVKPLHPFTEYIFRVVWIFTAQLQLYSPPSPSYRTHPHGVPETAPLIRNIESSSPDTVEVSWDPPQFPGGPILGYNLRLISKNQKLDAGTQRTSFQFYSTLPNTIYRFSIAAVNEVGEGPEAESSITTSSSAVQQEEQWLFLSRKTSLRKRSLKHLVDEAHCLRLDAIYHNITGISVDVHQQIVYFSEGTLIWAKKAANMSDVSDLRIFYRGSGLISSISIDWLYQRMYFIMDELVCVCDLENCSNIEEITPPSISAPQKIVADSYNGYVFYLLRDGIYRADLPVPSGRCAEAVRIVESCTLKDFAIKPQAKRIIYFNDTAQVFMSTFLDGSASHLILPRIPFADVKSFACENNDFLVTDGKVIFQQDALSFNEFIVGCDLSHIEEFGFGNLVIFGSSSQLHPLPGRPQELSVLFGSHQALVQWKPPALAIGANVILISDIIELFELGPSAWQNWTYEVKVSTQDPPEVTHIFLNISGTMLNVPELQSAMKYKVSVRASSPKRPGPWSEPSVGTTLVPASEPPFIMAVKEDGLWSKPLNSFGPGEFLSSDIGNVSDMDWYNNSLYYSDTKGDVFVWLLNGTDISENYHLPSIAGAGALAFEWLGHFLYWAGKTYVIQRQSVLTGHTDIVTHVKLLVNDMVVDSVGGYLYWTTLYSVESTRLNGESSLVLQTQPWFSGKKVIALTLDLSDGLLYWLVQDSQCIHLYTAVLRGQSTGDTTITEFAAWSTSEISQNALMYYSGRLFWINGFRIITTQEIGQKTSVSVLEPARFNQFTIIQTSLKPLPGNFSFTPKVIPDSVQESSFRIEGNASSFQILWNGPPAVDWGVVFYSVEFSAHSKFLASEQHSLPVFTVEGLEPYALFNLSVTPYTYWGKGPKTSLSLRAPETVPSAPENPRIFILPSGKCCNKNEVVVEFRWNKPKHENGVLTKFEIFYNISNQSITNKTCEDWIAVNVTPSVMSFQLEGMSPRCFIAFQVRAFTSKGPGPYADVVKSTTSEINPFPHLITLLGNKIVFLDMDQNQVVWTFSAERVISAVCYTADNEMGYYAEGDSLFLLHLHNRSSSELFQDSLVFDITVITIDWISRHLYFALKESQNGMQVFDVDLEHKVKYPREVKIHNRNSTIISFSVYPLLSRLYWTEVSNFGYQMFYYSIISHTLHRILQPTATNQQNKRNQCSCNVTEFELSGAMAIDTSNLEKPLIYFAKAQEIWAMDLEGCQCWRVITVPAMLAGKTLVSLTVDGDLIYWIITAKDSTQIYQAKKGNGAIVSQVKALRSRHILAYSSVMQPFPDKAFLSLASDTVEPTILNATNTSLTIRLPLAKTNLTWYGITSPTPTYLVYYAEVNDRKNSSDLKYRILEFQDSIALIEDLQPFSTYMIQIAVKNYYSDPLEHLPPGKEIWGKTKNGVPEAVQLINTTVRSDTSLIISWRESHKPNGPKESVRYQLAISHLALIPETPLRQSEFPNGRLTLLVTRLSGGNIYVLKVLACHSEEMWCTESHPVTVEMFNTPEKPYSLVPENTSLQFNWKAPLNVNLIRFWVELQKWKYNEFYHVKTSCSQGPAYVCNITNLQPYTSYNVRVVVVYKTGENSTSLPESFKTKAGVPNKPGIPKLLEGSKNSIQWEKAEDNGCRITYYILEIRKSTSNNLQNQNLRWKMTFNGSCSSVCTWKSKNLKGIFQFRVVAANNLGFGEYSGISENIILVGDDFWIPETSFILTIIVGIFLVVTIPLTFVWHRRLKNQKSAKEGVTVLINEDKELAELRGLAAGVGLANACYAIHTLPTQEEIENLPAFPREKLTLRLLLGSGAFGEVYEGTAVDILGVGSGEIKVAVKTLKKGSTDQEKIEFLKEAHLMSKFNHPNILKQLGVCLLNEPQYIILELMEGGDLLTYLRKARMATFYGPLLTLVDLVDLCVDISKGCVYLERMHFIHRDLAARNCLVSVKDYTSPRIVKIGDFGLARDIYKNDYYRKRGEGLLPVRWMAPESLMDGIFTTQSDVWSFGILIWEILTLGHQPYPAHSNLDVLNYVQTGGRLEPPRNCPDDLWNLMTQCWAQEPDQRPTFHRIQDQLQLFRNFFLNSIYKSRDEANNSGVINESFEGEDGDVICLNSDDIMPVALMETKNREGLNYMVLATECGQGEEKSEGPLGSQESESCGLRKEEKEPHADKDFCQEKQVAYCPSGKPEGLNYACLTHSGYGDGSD

[24] = target: cAMP-dependent protein kinase catalytic subunit PRKX (Homo sapiens) (UniProt P51817); experiment: Inhibition of full length GST-tagged human PRKX expressed in Escherichia coli at 1 uM by FRET assay relative to control
[25] = target: Serine/threonine-protein kinase N1 (Homo sapiens) (UniProt Q16512); experiment: Inhibition of full length recombinant GST-tagged human PRK1 expressed in baculovirus expression system at 1 uM by FRET assay relative to control
[26] = target: Protein kinase C theta type (Homo sapiens) (UniProt Q04759); experiment: Inhibition of PKCtheta (unknown origin) at 1 uM by FRET assay relative to control
[27] = target: Receptor-type tyrosine-protein kinase FLT3 (Homo sapiens, UniProt P36888); experiment: Inhibition of recombinant His-tagged human FLT3 cytoplasmic domain expressed in baculovirus expression system by FRET assay
[28] = target: T1, Serine/threonine-protein kinase PAK 4; experiment: Inhibition of recombinant GST-tagged human PAK4 catalytic domain expressed in baculovirus expression system by FRET assay
[29] = target: Mitogen-activated protein kinase 8 (Homo sapiens, UniProt P45983); experiment: Inhibition of recombinant full length His-tagged human JNK1alpha1 expressed in baculovirus expression system by FRET assay

Sequence of Epithelial discoidin domain-containing receptor 1 (Homo sapiens) (Q08345 whole entry, the tested form may be a part): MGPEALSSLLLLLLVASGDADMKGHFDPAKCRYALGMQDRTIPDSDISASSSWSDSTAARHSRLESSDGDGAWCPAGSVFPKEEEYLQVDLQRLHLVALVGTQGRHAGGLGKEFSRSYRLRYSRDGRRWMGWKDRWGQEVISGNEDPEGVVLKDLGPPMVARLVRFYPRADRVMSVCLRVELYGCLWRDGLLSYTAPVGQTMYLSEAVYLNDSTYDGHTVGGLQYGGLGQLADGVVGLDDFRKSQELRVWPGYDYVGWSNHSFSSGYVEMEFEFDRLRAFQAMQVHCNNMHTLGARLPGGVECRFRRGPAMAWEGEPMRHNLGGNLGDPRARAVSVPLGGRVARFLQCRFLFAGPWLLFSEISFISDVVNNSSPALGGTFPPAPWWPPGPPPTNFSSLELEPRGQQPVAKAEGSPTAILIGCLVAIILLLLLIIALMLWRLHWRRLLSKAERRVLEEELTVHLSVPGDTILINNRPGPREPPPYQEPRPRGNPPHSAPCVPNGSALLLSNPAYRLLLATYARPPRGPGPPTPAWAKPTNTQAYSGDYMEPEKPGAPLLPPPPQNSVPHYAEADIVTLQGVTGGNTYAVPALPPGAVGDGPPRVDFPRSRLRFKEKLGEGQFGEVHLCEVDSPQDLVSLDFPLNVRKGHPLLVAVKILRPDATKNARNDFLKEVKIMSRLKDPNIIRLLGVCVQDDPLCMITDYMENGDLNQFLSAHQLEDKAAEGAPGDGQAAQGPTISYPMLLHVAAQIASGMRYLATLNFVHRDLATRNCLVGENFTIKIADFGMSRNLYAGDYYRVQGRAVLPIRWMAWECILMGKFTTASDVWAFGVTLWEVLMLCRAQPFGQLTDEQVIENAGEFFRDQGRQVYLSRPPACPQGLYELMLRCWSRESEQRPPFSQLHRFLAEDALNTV

| Structure (SMILES) | inhibition [1] | inhibition [2] | inhibition [3] | inhibition [4] | inhibition [5] | inhibition [6] | inhibition [7] | inhibition [8] | inhibition [9] | inhibition [10] | inhibition [11] | inhibition [12] | inhibition [13] | inhibition [14] | inhibition [15] | inhibition [16] | inhibition [17] | inhibition [18] | inhibition [19] | inhibition [20] | also measured |
| --- | --- | --- | --- | --- | --- | --- | --- | --- | --- | --- | --- | --- | --- | --- | --- | --- | --- | --- | --- | --- | --- |
| CC(C)n1nc(-c2cnc(N)c(OC(F)(F)F)c2)cc1[C@H]1[C@@H]2CN(C3COC3)C[C@@H]21 | 5.2% | -5.1% | 1.8% | 10% | 4.4% | 5.8% | 10.9% | 21.9% | 4.8% | 10.1% | 13.5% | 1.9% | 0.9% | 1.7% | 7.1% | 69.5% | 6.5% | 14.8% | 16.8% | 50.3% | inhibition [21]: 3.6%; inhibition [22]: 5.5%; inhibition [23]: 37%; inhibition [24]: -2.9%; inhibition [25]: 5.3%; inhibition [26]: 9.3%; IC50 [27]: 709 nM; IC50 [28]: 673 nM; IC50 [29]: > 10 µM |
| Nc1ncc(-c2cc([C@H]3[C@@H]4CN(C5COC5)C[C@@H]43)n(CC3CC3)n2)cc1C(F)(F)F | -1.5% | 14% | 2.1% | -0.3% | 2.9% | -0.3% | 25.8% | 24.6% | -0.6% | 5.9% | 30.8% | -5% | -0.7% | 3.8% | 11.1% | 40.5% | -2.4% | 0% | 14.1% | 33.2% | inhibition [21]: 3.5%; inhibition [22]: 2.1%; inhibition [23]: 40.1%; inhibition [24]: -7.2%; inhibition [25]: -8%; inhibition [26]: 0.3%; IC50 [27]: 238 nM; IC50 [29]: > 10 µM |
